Results: ChEMBL document CHEMBL1255494, “In vivo comparison of the pharmacodynamic targets for echinocandin drugs against Candida species” (Antimicrob Agents Chemother, 2010)
≈ marks a conversion by molar mass, not a printed value. *1 amine or outer side, *2 acyl side, *3 side chain or, on linkers, in order; H or OH if unused. Where a SMILES comes first, the peptide text is derived from it. Bridges are numbered along the chain shown (N, C = ends). [ ]: non-standard residue; d: D form. The star is where a group is joined. hTyr(3S-OH,4S-OH,3'-OSO3H) = N[C@H](C(=O)O)[C@H](O)[C@@H](O)c1ccc(O)c(OS(=O)(=O)O)c1; Orn(4R-OH,5R-OH) = O=C([C@H](C[C@@H](O)[C@@H](O)N[*:3])N[*:1])[*:2]; Pro(3S-OH,4S-Me) = C[C@H]1CN[C@H](C(=O)O)[C@H]1O; X1 = CCCCCOc1ccc(-c2cc(-c3ccc(C(=O)*)cc3)no2)cc1; Gln(3R-OH) = NC(=O)C[C@@H](O)[C@H](N)C(=O)O; Hyp = O=C(O)[C@@H]1C[C@@H](O)CN1

Assays:
Mus musculus = experiment: Protein binding in Candida albicans infected neutropenic ICR Swiss mouse at 80 mg/kg, ip; type: ADME, organism-based; design: dose 80 mg/kg, route intraperitoneal; conditions: in vivo
[1] = Ratio of AUC (0 to 24 hrs) in Candida albicans infected neutropenic ICR Swiss mouse to MIC for Candida albicans at static dose after 24 hrs; type: functional
Method in brief: (§1)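 Neutropenic mice were infected iv and treated 2 h later. Four to six ip dose levels (0.078–160 mg/kg) were given every 24 h for 4 days, 3 mice per regimen. Kidney CFU were counted at 96 h. A sigmoid dose-effect model gave the static and 1-log-kill doses relative to burden at therapy start.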

[2] = Ratio of AUC (0 to 24 hrs) in Candida glabrata infected neutropenic ICR Swiss mouse to MIC for Candida glabrata at static dose after 24 hrs; type: functional; method in brief: as §1
[3] = Ratio of AUC (0 to 24 hrs) in Candida parapsilosis infected neutropenic ICR Swiss mouse to MIC for Candida parapsilosis at static dose after 24 hrs; type: functional; method in brief: as §1
[4] = Ratio of fAUC (0 to 24 hrs) in Candida albicans infected neutropenic ICR Swiss mouse to MIC for Candida albicans at static dose after 24 hrs; type: functional
[5] = Ratio of fAUC (0 to 24 hrs) in Candida glabrata infected neutropenic ICR Swiss mouse to MIC for Candida glabrata at static dose after 24 hrs; type: functional
[6] = Ratio of AUC (0 to 24 hrs) in Candida albicans infected neutropenic ICR Swiss mouse to MIC for Candida albicans at 1 log kill dose after 24 hrs; type: functional; method in brief: as §1
[7] = Ratio of AUC (0 to 24 hrs) in Candida glabrata infected neutropenic ICR Swiss mouse to MIC for Candida glabrata at 1 log kill dose after 24 hrs; type: functional; method in brief: as §1
[8] = Ratio of fAUC (0 to 24 hrs) in Candida albicans infected neutropenic ICR Swiss mouse to MIC for Candida albicans at 1 log kill dose after 24 hrs; type: functional
[9] = Ratio of fAUC (0 to 24 hrs) in Candida glabrata infected neutropenic ICR Swiss mouse to MIC for Candida glabrata at 1 log kill dose after 24 hrs; type: functional
[10] = Ratio of fAUC (0 to 24 hrs) in Candida parapsilosis infected neutropenic ICR Swiss mouse to MIC for Candida parapsilosis at 1 log kill dose after 24 hrs; type: functional
Candida albicans [11] = experiment: Fungistatic activity against Candida albicans infected in neutropenic ICR Swiss mouse after 24 hrs; type: functional
Method in brief: (§2)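 Female ICR Swiss mice, neutropenic via cyclophosphamide s.c. (150 mg/kg day −4, 100 mg/kg day −1 and day +2), infected by tail-vein injection of clinical isolates 2 h before therapy. Intraperitoneal dosing every 24 h for 4 days, 4–6 dose levels from 0.078 to 160 mg/kg, 3 mice per regimen. Kidney CFU counted at 96 h. Sigmoid dose-effect fit gives static dose and 1 log kill dose relative to burden at start of therapy.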

Nakaseomyces glabratus [12] = experiment: Fungistatic activity against Candida glabrata infected in neutropenic ICR Swiss mouse after 24 hrs; type: functional; method in brief: as §2
Candida albicans [13] = experiment: Antifungal activity against Candida albicans infected in ICR Swiss mouse assessed as log reduction in bacterial count […]; type: functional; method in brief: as §2
Candida parapsilosis [14] = experiment: Antifungal activity against Candida parapsilosis infected in ICR Swiss mouse assessed log reduction in bacterial count […]; type: functional; method in brief: as §2
Nakaseomyces glabratus [15] = experiment: Antifungal activity against Candida glabrata infected in ICR Swiss mouse; type: functional; method in brief: as §2
Candida albicans [16] = experiment: Antifungal activity against Candida albicans 98-17 after 24 hrs; type: functional; conditions: 98-17, 24 h
Method in brief: (§3)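 MICs by CLSI M27-A3 broth dilution in RPMI 1640, inoculum 0.5 × 10³ to 2.5 × 10³ cells/ml, 35°C. Read visually at 24 h as the lowest concentration giving ≥50% growth reduction versus control. Run on three occasions in duplicate and reported as the mean. C. krusei ATCC 6258 and C. parapsilosis ATCC 22019 served as QC strains.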

Candida albicans [17] = experiment: Antifungal activity against Candida albicans 98-210 after 24 hrs; type: functional; conditions: 98-210, 24 h
Method in brief: (§4)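 Broth microdilution per CLSI M27-A3 in RPMI 1640; inoculum 0.5 × 10³ to 2.5 × 10³ cells/ml, 35°C. […] Three separate occasions in duplicate, mean reported; C. krusei ATCC 6258 and C. parapsilosis ATCC 22019 as daily QC.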

Candida albicans [18] = experiment: Antifungal activity against Candida albicans 580 after 24 hrs; type: functional; conditions: Candida albicans, 580, 24 h; method in brief: as §4
Candida albicans [19] = experiment: Antifungal activity against Candida albicans 570 after 24 hrs; type: functional; conditions: Candida albicans, 570, 24 h; method in brief: as §3
Nakaseomyces glabratus [20] = experiment: Antifungal activity against Candida glabrata 5592 after 24 hrs; type: functional; conditions: Nakaseomyces glabratus, 5592, 24 h; method in brief: as §4
Nakaseomyces glabratus [21] = experiment: Antifungal activity against Candida glabrata 513 after 24 hrs; type: functional; conditions: Nakaseomyces glabratus, 513, 24 h; method in brief: as §4
Nakaseomyces glabratus [22] = experiment: Antifungal activity against Candida glabrata 33609 after 24 hrs; type: functional; conditions: Nakaseomyces glabratus, 33609, 24 h; method in brief: as §4
Nakaseomyces glabratus [23] = experiment: Antifungal activity against Candida glabrata 32930 after 24 hrs; type: functional; conditions: Nakaseomyces glabratus, 32930, 24 h; method in brief: as §4
Nakaseomyces glabratus [24] = experiment: Antifungal activity against Candida glabrata 33616 after 24 hrs; type: functional; conditions: Nakaseomyces glabratus, 33616, 24 h; method in brief: as §3
Nakaseomyces glabratus [25] = experiment: Antifungal activity against Candida glabrata 34341 after 24 hrs; type: functional; conditions: Nakaseomyces glabratus, 34341, 24 h; method in brief: as §3
Nakaseomyces glabratus [26] = experiment: Antifungal activity against Candida glabrata 37661 after 24 hrs; type: functional; conditions: Nakaseomyces glabratus, 37661, 24 h; method in brief: as §3
Candida metapsilosis = experiment: Antifungal activity against Candida metapsilosis 20463.02 after 24 hrs; type: functional; conditions: Lodderomyces metapsilosis, 20463.02, 24 h; method in brief: as §3
Candida parapsilosis [27] = experiment: Antifungal activity against Candida parapsilosis 20450.096 after 24 hrs; type: functional; conditions: Lodderomyces parapsilosis, 20450.096, 24 h; method in brief: as §3
Candida parapsilosis [28] = experiment: Antifungal activity against Candida parapsilosis 20385.079 after 24 hrs; type: functional; conditions: Lodderomyces parapsilosis, 20385.079, 24 h; method in brief: as §3
Candida parapsilosis [29] = experiment: Antifungal activity against Candida parapsilosis 20477.048 after 24 hrs; type: functional; conditions: Lodderomyces parapsilosis, 20477.048, 24 h; method in brief: as §3
Candida parapsilosis [30] = experiment: Antifungal activity against Candida parapsilosis 20423.078 after 24 hrs; type: functional; conditions: Lodderomyces parapsilosis, 20423.078, 24 h; method in brief: as §3
Candida parapsilosis [31] = experiment: Antifungal activity against Candida parapsilosis 20562.03 after 24 hrs; type: functional; conditions: Lodderomyces parapsilosis, 20562.03, 24 h; method in brief: as §3
Candida parapsilosis [32] = experiment: Antifungal activity against Candida parapsilosis 20489.085 after 24 hrs; type: functional; conditions: Lodderomyces parapsilosis, 20489.085, 24 h; method in brief: as §4
Candida parapsilosis [33] = experiment: Antifungal activity against Candida parapsilosis 20557.012 after 24 hrs; type: functional; conditions: Lodderomyces parapsilosis, 20557.012, 24 h; method in brief: as §3
Candida parapsilosis [34] = experiment: Antifungal activity against Candida parapsilosis 20435.057 after 24 hrs; type: functional; conditions: Lodderomyces parapsilosis, 20435.057, 24 h; method in brief: as §3
[35] = AUC (0 to 24 hrs) in Candida albicans infected neutropenic ICR Swiss mouse at 80 mg/kg, ip; type: ADME, organism-based; design: time < 24 hr, dose 80 mg/kg, route intraperitoneal; conditions: plasma
Method in brief: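 Neutropenic female ICR Swiss mice (cyclophosphamide sc at 150 mg/kg on day −4, 100 mg/kg on day −1 and day +2) infected iv via tail vein with Candida; single ip doses of 5, 20 or 80 mg/kg. Serum drawn from 3 mice per time point at eight time points and assayed by microbiologic assay (C. albicans K1) or […]. Noncompartmental analysis; AUC by trapezoidal rule.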

Compound: CCCCCOc1ccc(-c2cc(-c3ccc(C(=O)N[C@H]4C[C@@H](O)[C@@H](O)NC(=O)[C@@H]5[C@@H](O)[C@@H](C)CN5C(=O)[C@H]([C@H](O)CC(N)=O)NC(=O)[C@H]([C@H](O)[C@@H](O)c5ccc(O)c(OS(=O)(=O)O)c5)NC(=O)[C@@H]5C[C@@H](O)CN5C(=O)[C@H]([C@@H](C)O)NC4=O)cc3)no2)cc1 [MICAFUNGIN] (X1-[Orn(4R-OH,5R-OH)]T[Hyp][hTyr(3S-OH,4S-OH,3'-OSO3H)][Gln(3R-OH)][Pro(3S-OH,4S-Me)]; lactam 1-C)
- Activity (Mus musculus): 99.75%
- Ratio [1]: 5299
- Ratio [2]: 1542
- Ratio [3]: 1981
- Ratio [4]: 12.7
- Ratio [5]: 3.9
- Ratio [6]: 10088
- Ratio [7]: 3778
- Ratio [8]: 25.2
- Ratio [9]: 9.45
- Ratio [10]: 7.73
- Activity (Candida albicans [11]): 2.79 mg/kg
- Activity (Nakaseomyces glabratus [12]): 2.47 mg/kg
- Activity (Candida albicans [13]): 5.63 mg/kg
- Activity (Candida parapsilosis [14]): 55.8 mg/kg
- Emax (Nakaseomyces glabratus [15]): 5.4 log10 CFU/kidneys
- ED50 (Nakaseomyces glabratus [15]; Nakaseomyces glabratus): 3 mg/kg
- MIC (Candida albicans [16]): 0.03 µg/mL (≈ 0.0236 µM)
- MIC (Candida albicans [17]): 0.016 µg/mL (≈ 0.0126 µM)
- MIC (Candida albicans [18]): 8 ng/mL (≈ 0.0063 µM)
- MIC (Candida albicans [19]): 0.02 µg/mL (≈ 0.0157 µM)
- MIC (Nakaseomyces glabratus [20]): 0.016 µg/mL (≈ 0.0126 µM)
- MIC (Nakaseomyces glabratus [21]): 0.016 µg/mL (≈ 0.0126 µM)
- MIC (Nakaseomyces glabratus [22]): 0.016 µg/mL (≈ 0.0126 µM)
- MIC (Nakaseomyces glabratus [23]): 8 ng/mL (≈ 0.0063 µM)
- MIC (Nakaseomyces glabratus [24]): 0.25 µg/mL (≈ 0.197 µM)
- MIC (Nakaseomyces glabratus [25]): 0.06 µg/mL (≈ 0.0472 µM)
- MIC (Nakaseomyces glabratus [26]): 0.25 µg/mL (≈ 0.197 µM)
- MIC (Candida metapsilosis): 0.12 µg/mL (≈ 0.0945 µM)
- MIC (Candida parapsilosis [27]): 0.25 µg/mL (≈ 0.197 µM)
- MIC (Candida parapsilosis [28]): 0.5 µg/mL (≈ 0.394 µM)
- MIC (Candida parapsilosis [29]): 0.5 µg/mL (≈ 0.394 µM)
- MIC (Candida parapsilosis [30]): 0.5 µg/mL (≈ 0.394 µM)
- MIC (Candida parapsilosis [31]): 0.5 µg/mL (≈ 0.394 µM)
- MIC (Candida parapsilosis [32]): 0.12 µg/mL (≈ 0.0945 µM)
- MIC (Candida parapsilosis [33]): 0.25 µg/mL (≈ 0.197 µM)
- MIC (Candida parapsilosis [34]): 0.5 µg/mL (≈ 0.394 µM)
- AUC(0-t) at 24 h [35]: 1400 µg·h/mL
